Test system: Fibroblast
Experiment: Multiplex assay against human fibroblast
Assay type: toxicity, cell-based
Outline: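 Tubulin, mitochondrial-mass and membrane-permeability phenotypes are per cents of healthy-nucleus cells. Cells were gated by CellPathfinder machine learning into Hoechst high-intensity objects or normal cells, normal cells into healthy, pyknosed or fragmented nuclei, and pyknosed cells into mitotic or apoptotic. Before that, live cells stained at seeding with Hoechst33342, BioTracker Green Microtubule Cytoskeleton Dye, MitoTracker Red and Annexin V Alexa Fluor 680 were imaged on a CQ1 microscope at 37°C and 5% CO2 after compound addition.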

[1] = 12 h, 1 µM, compound concentration 1 uM, replicate 1
[2] = 12 h, 1 µM, compound concentration 1 uM, replicate 2
[3] = 12 h, 10 µM, compound concentration 10 uM, replicate 1
[4] = 12 h, 10 µM, compound concentration 10 uM, replicate 2
[5] = 24 h, 1 µM, compound concentration 1 uM, replicate 1
[6] = 24 h, 1 µM, compound concentration 1 uM, replicate 2
[7] = 24 h, 10 µM, compound concentration 10 uM, replicate 1
[8] = 24 h, 10 µM, compound concentration 10 uM, replicate 2
[9] = 48 h, 1 µM, compound concentration 1 uM, replicate 1
[10] = 48 h, 1 µM, compound concentration 1 uM, replicate 2
[11] = 48 h, 10 µM, compound concentration 10 uM, replicate 1
[12] = 48 h, 10 µM, compound concentration 10 uM, replicate 2

Cc1[nH]c(/C=C2\C(=O)Nc3ccc(S(=O)(=O)N(C)c4cccc(Cl)c4)cc32)c(C)c1C(=O)N1CCN(C)CC1
Population Apoptotic (%) [1]: 64%
Population Fragmented Nuclei (%) [1]: 25%
Population Healthy Nuclei (%) [1]: 51%
Population Hoechst High Intensity Objects (%) [1]: 8%
Population Membrane Permeable-Phenotype (%) [1]: 40%
Population Mitochondria Different-Phenotype (%) [1]: 6%
Population Mitotic Cells (%) [1]: 35%
Population Normal (%) [1]: 91%
Population Pyknosed Nuclei (%) [1]: 22%
Population Tubulin-Different-Phenotype (%) [1]: 43%
Total Cell Count [1]: 68
Population Apoptotic (%) [2]: 100%
Population Fragmented Nuclei (%) [2]: 16%
Population Healthy Nuclei (%) [2]: 77%
Population Hoechst High Intensity Objects (%) [2]: 12%
Population Membrane Permeable-Phenotype (%) [2]: 12%
Population Mitochondria Different-Phenotype (%) [2]: 42%
Population Mitotic Cells (%) [2]: 0%
Population Normal (%) [2]: 87%
Population Pyknosed Nuclei (%) [2]: 6%
Population Tubulin-Different-Phenotype (%) [2]: 68%
Total Cell Count [2]: 90
Population Apoptotic (%) [3]: 61%
Population Fragmented Nuclei (%) [3]: 20%
Population Healthy Nuclei (%) [3]: 61%
Population Hoechst High Intensity Objects (%) [3]: 5%
Population Membrane Permeable-Phenotype (%) [3]: 59%
Population Mitochondria Different-Phenotype (%) [3]: 13%
Population Mitotic Cells (%) [3]: 38%
Population Normal (%) [3]: 94%
Population Pyknosed Nuclei (%) [3]: 18%
Population Tubulin-Different-Phenotype (%) [3]: 93%
Total Cell Count [3]: 76
Population Apoptotic (%) [4]: 25%
Population Fragmented Nuclei (%) [4]: 10%
Population Healthy Nuclei (%) [4]: 74%
Population Hoechst High Intensity Objects (%) [4]: 12%
Population Membrane Permeable-Phenotype (%) [4]: 40%
Population Mitochondria Different-Phenotype (%) [4]: 97%
Population Mitotic Cells (%) [4]: 75%
Population Normal (%) [4]: 87%
Population Pyknosed Nuclei (%) [4]: 16%
Population Tubulin-Different-Phenotype (%) [4]: 100%
Total Cell Count [4]: 70
Population Apoptotic (%) [5]: 53%
Population Fragmented Nuclei (%) [5]: 22%
Population Healthy Nuclei (%) [5]: 56%
Population Hoechst High Intensity Objects (%) [5]: 3%
Population Membrane Permeable-Phenotype (%) [5]: 28%
Population Mitochondria Different-Phenotype (%) [5]: 14%
Population Mitotic Cells (%) [5]: 46%
Population Normal (%) [5]: 96%
Population Pyknosed Nuclei (%) [5]: 20%
Population Tubulin-Different-Phenotype (%) [5]: 62%
Total Cell Count [5]: 64
Population Apoptotic (%) [6]: 100%
Population Fragmented Nuclei (%) [6]: 18%
Population Healthy Nuclei (%) [6]: 72%
Population Hoechst High Intensity Objects (%) [6]: 8%
Population Membrane Permeable-Phenotype (%) [6]: 10%
Population Mitochondria Different-Phenotype (%) [6]: 40%
Population Mitotic Cells (%) [6]: 0%
Population Normal (%) [6]: 91%
Population Pyknosed Nuclei (%) [6]: 9%
Population Tubulin-Different-Phenotype (%) [6]: 55%
Total Cell Count [6]: 65
Population Apoptotic (%) [7]: 77%
Population Fragmented Nuclei (%) [7]: 41%
Population Healthy Nuclei (%) [7]: 46%
Population Hoechst High Intensity Objects (%) [7]: 7%
Population Membrane Permeable-Phenotype (%) [7]: 38%
Population Mitochondria Different-Phenotype (%) [7]: 50%
Population Mitotic Cells (%) [7]: 22%
Population Normal (%) [7]: 92%
Population Pyknosed Nuclei (%) [7]: 12%
Population Tubulin-Different-Phenotype (%) [7]: 97%
Total Cell Count [7]: 79
Population Apoptotic (%) [8]: 100%
Population Fragmented Nuclei (%) [8]: 17%
Population Healthy Nuclei (%) [8]: 73%
Population Hoechst High Intensity Objects (%) [8]: 8%
Population Membrane Permeable-Phenotype (%) [8]: 84%
Population Mitochondria Different-Phenotype (%) [8]: 100%
Population Mitotic Cells (%) [8]: 0%
Population Normal (%) [8]: 91%
Population Pyknosed Nuclei (%) [8]: 9%
Population Tubulin-Different-Phenotype (%) [8]: 100%
Total Cell Count [8]: 71
Population Apoptotic (%) [9]: 61%
Population Fragmented Nuclei (%) [9]: 30%
Population Healthy Nuclei (%) [9]: 48%
Population Hoechst High Intensity Objects (%) [9]: 11%
Population Membrane Permeable-Phenotype (%) [9]: 17%
Population Mitochondria Different-Phenotype (%) [9]: 13%
Population Mitotic Cells (%) [9]: 38%
Population Normal (%) [9]: 88%
Population Pyknosed Nuclei (%) [9]: 21%
Population Tubulin-Different-Phenotype (%) [9]: 65%
Total Cell Count [9]: 68
Population Apoptotic (%) [10]: 50%
Population Fragmented Nuclei (%) [10]: 16%
Population Healthy Nuclei (%) [10]: 80%
Population Hoechst High Intensity Objects (%) [10]: 17%
Population Membrane Permeable-Phenotype (%) [10]: 27%
Population Mitochondria Different-Phenotype (%) [10]: 15%
Population Mitotic Cells (%) [10]: 50%
Population Normal (%) [10]: 82%
Population Pyknosed Nuclei (%) [10]: 2%
Population Tubulin-Different-Phenotype (%) [10]: 81%
Total Cell Count [10]: 88
Population Apoptotic (%) [11]: 66%
Population Fragmented Nuclei (%) [11]: 40%
Population Healthy Nuclei (%) [11]: 37%
Population Hoechst High Intensity Objects (%) [11]: 11%
Population Membrane Permeable-Phenotype (%) [11]: 16%
Population Mitochondria Different-Phenotype (%) [11]: 76%
Population Mitotic Cells (%) [11]: 33%
Population Normal (%) [11]: 88%
Population Pyknosed Nuclei (%) [11]: 22%
Population Tubulin-Different-Phenotype (%) [11]: 100%
Total Cell Count [11]: 76
Population Apoptotic (%) [12]: 50%
Population Fragmented Nuclei (%) [12]: 21%
Population Healthy Nuclei (%) [12]: 72%
Population Hoechst High Intensity Objects (%) [12]: 8%
Population Membrane Permeable-Phenotype (%) [12]: 25%
Population Mitochondria Different-Phenotype (%) [12]: 52%
Population Mitotic Cells (%) [12]: 50%
Population Normal (%) [12]: 91%
Population Pyknosed Nuclei (%) [12]: 6%
Population Tubulin-Different-Phenotype (%) [12]: 95%
Total Cell Count [12]: 72

Source: ChEMBL document CHEMBL4689842, “EUbOPEN Chemogenomics Library wave 1” (2021)
